NPY-Y2 PAM-ag – human NPY-Y2 potentiation or agonism, primary screen; P49146; cells expressing NPY-Y2, potentiator/agonist read-out; activation, % at 3.6 µM; 0.45% of 220,000 active; AID 1359; in the data active means activation above about 27%;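 further: cells stimulated with NPY near EC25 plus isoproterenol at EC100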
Target sequence (P49146 whole entry, looked up): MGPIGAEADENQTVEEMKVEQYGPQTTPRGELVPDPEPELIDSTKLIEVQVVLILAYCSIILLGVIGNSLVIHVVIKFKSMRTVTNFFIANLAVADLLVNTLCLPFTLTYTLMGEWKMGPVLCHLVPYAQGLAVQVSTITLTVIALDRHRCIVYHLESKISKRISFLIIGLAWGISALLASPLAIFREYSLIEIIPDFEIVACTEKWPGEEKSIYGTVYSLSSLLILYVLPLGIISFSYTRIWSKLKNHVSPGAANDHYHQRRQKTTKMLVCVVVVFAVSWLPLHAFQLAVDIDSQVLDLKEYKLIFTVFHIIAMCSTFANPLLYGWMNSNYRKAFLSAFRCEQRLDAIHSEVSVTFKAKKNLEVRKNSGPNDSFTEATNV
NPY-Y2 antag – NPY-Y2 (human) receptor antagonism; P49146; NPY-Y2 expressing cells, antagonist mode; inhibition, % at 2.7 µM; 0.99% of 140,000 active; AID 793; in the data active means inhibition above about 17%
NPY-Y1 PAM-ag – potentiates or activates human NPY-Y1 receptor | activation, % at 3.6 µM | 0.37% of 220,000 active | P25929 | NPY-Y1 expressing cells, potentiator/agonist activation; in the data active means activation above about 33%, passing the limit was not always enough;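 further: cells stimulated with NPY at EC10 then isoproterenol at EC100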
NPY Y1 blocker – NPY-Y1 (human) receptor antagonism | P25929 | 1% of 200,000 active | AID 1040 | HEK293-CNG Y1 cells, membrane potential fluorescence; NPY at EC95, then isoproterenol | inhibition, % at 3.6 µM;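 active means inhibition above the campaign mean inhibition of all tested compounds plus 3 SD, cut at about 20% in these data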
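Material: HEK293 cells with Y1 receptor plus CNG channel; times: compound incubation 1 h at room temperature, readout 45 min post-stimulation; signal: fluorescence, membrane potential probe; read-out basis: fluorescence ratio normalized to % inhibition between controls; benchmarks: full-block control isoproterenol-only wells, zero-block control NPY plus isoproterenol wells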
Large screens that a line does not name were inactive. The list is not random: actives were taken first. Their share in the collection is about 1.8%.

COC(=O)Cc1c(C)c2ccc(OCC(=O)N(C)C)cc2oc1=O	none
CCN(CC)CCn1c(NCc2nc3ccccc3n2Cc2ccccc2)nc2ccccc21	NPY-Y2 antag 18.5, NPY Y1 blocker 21.8
CCCn1c(=N)c(C(=O)NCc2ccc3c(c2)OCO3)cc2c(=O)n3cccc(C)c3nc21	none
Cc1sc(N)nc1C12CC3CC(CC(C3)C1)C2	NPY-Y2 PAM-ag 35, NPY-Y1 PAM-ag 47 (no result: NPY-Y2 antag)
CN(Cc1nc(-c2cccc(Cl)c2)no1)C1CCOCC1	none (no result: NPY-Y2 antag)
O=C(COc1ccc([N+](=O)[O-])cc1)N(Cc1ccccc1)Cc1ccccc1	NPY-Y2 antag 22.9, NPY Y1 blocker 20.9
CCOC(=O)c1cc([N+](=O)[O-])sc1N	none (no result: NPY-Y2 antag)
CCOC(=O)CN(C(=O)c1ccccc1[N+](=O)[O-])C(C)(C)C	none (no result: NPY-Y2 antag, NPY Y1 blocker)
Cc1nn(C)cc1C(C)NC(=O)c1cc(COc2c(F)cccc2F)on1 (stereo unspecified)	none (no result: NPY-Y2 antag)
O=Cc1cn(-c2ccccc2)nc1-c1ccc2c(c1)OCCO2	none
O=C(O)C(Cc1ccccc1)N1C(=O)/C(=C/c2cccc3ccccc23)SC1=S (stereo unspecified)	NPY-Y2 antag 20
Cc1ccc(S(=O)(=O)N2CC3(C)CN(S(=O)(=O)c4ccc(C)cc4)CC(C)(C2)C3O)cc1 (stereo unspecified)	none
COc1ccc2c(c1OC)C(=O)N1c3ccccc3C(=O)N(c3ccccc3)C21 (stereo unspecified)	NPY-Y2 antag 23.0
c1ccc(C2=Nn3c(nnc3-c3n[nH]c4c3CCC4)SC2)cc1	none
O=C1CCCc2c1cc(C(=O)O)c(=O)n2-c1ccccc1	none (no result: NPY-Y2 antag)
OC(CNCCc1ccc(C(F)(F)F)cc1)COc1cccc2ccccc12 (stereo unspecified)	NPY-Y2 PAM-ag 46, NPY-Y1 PAM-ag 60
CC[C@H](C)C(C(=O)N1CCN(C(=O)OC(C)(C)C)CC1)n1cc(C(Cc2ccc(O)cc2)NC(=O)OC(C)(C)C)nn1 (stereo partly specified)	none (no result: NPY-Y2 antag)
N#CCCN1CCN(C(=S)c2ccc(-c3ccc(Cl)cc3)o2)CC1	none
Cc1ccc(F)cc1CNC(=O)c1cc(COc2ccc3ncccc3c2)on1	none (no result: NPY-Y2 antag)
CCC(=O)N1CC2(CC(c3cccc([N+](=O)[O-])c3)=NO2)C[C@H]1C(=O)NCC(N)=O (stereo partly specified)	none
Cc1ccc(C(=O)Nc2ccccc2-c2ccccc2)cc1S(=O)(=O)Nc1cccc(C)c1C	none
C#CC(=O)N(c1cccc(OC)c1)C(C(=O)NC1CCCC1)c1cccs1 (stereo unspecified)	NPY-Y2 PAM-ag 47.2, NPY-Y1 PAM-ag 55.1
CCCCC(C)(O)C/C=C/[C@H]1[C@H](O)CC(=O)[C@@H]1CCCCCCC(=O)OC (stereo partly specified)	NPY-Y2 antag 93.2, NPY Y1 blocker 106.4
CCOC(=O)c1c(NC(=O)CN(CC)CC)sc2c1CCN(C(=O)OCC)C2	NPY-Y2 antag 30.4, NPY Y1 blocker 23.5
Cc1c(C#N)c(N)nc2c3c(sc12)NC(=O)CC3c1ccc(Cl)cc1 (stereo unspecified)	NPY-Y2 antag 42, NPY Y1 blocker 34
Cc1ccccc1NC(=S)N(Cc1ccccc1)Cc1cccs1	NPY Y1 blocker 21.7 (no result: NPY-Y2 antag)
Cc1cc(N2CCC(C)CC2)nc(-c2ccccc2O)n1	none (no result: NPY-Y2 antag, NPY Y1 blocker)
COc1ccc(N2CCN(c3oc(COc4ccc(Cl)cc4Cl)nc3C#N)CC2)cc1	NPY Y1 blocker 51.8
CCCn1c(=O)c2ccccc2n2c(SCCOc3ccccc3F)nnc12	NPY-Y2 antag 17.4, NPY Y1 blocker 26.5
CCc1ccccc1N(CC(=O)N1CCN(c2ccc(F)cc2)CC1)S(C)(=O)=O	none
CC(=O)c1sc(NC(=O)C2(F)C(F)(F)C(F)(F)C(F)(F)C(F)(F)C2(F)F)nc1C	NPY-Y2 PAM-ag 54, NPY-Y1 PAM-ag 56
CCOc1ccc(CN(C)CCc2ccccn2)cc1	none (no result: NPY-Y2 antag)
CC(=O)c1sc(NC(=O)c2ccc(Cn3cc(Br)cn3)o2)nc1C	NPY-Y2 PAM-ag 48, NPY-Y1 PAM-ag 46
CCCc1ccc(C(=O)NNc2ccc(F)cc2)cc1	NPY-Y2 PAM-ag 46, NPY-Y1 PAM-ag 51 (no result: NPY-Y2 antag, NPY Y1 blocker)
CC(C)(C(=O)c1ccccc1)/[N+]([O-])=C/c1ccc(Br)cc1	none
O=C(Nc1cccc(C(F)(F)F)c1)c1cc(-c2ccc(F)cc2)on1	NPY-Y2 antag 24.3, NPY Y1 blocker 21.8
C=CCNC(=O)/C(C#N)=C\c1cc(Cl)c(O)c(OCC)c1	none
CCCCn1c2c(c(=N)c3c1CCC3)CCC2	none
C/C(=N\N=C(/N)SC1CC(=O)N(c2ccc(Br)cc2)C1=O)c1cccs1 (stereo unspecified)	NPY-Y2 PAM-ag 43.9, NPY-Y1 PAM-ag 44.8
O=[N+]([O-])c1ccc(S(=O)(=O)Nc2nc3ccccc3nc2Nc2ccccc2)cc1	none (no result: NPY-Y2 antag)
O=C(COC(=O)c1cc2ccccc2cc1O)NC(=O)NCc1ccco1	NPY Y1 blocker 21 (no result: NPY-Y2 antag)

Assay outcomes (PubChem)
